Data as given in PubChem BioAssay AID504519 (The Scripps Research Institute Molecular Screening Center, 2011).
Calls of active or inactive are those of the source.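 The calls were made as follows: active = labelling ratio, compound over solvent, at most 0.5 for PAFAH2 while all off-target serine hydrolases stay above 0.5; inactive = the rest.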

Assays:
Experiment in all cases: SILAC ABPP target and off-target inhibition profile – LC-MS, BW5147 murine T cells, selectivity assay for PAFAH2 inhibitor project, late-stage follow-up (AID 504519)
AADACL1 = conditions: stronger effect = lower value
Procedure, shortened: (§1)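 assay system = BW5147-derived mouse T-cell hybridoma, SILAC-labeled | buffer or medium = SILAC RPMI, light or heavy | dosing = test compound on light cells, DMSO vehicle on heavy cells, in situ | detection = MudPIT LC/LC-MS/MS after biotin enrichment | evaluation = Per-protein light/heavy peptide intensity ratio, 1 meaning no inhibition | control set = DMSO-treated heavy-labeled cells as in-sample reference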

ABHD10 = conditions: stronger effect = lower value
Procedure, shortened: as §1

ABHD11 = conditions: stronger effect = lower value
Procedure, shortened: as §1

ABHD12 = conditions: stronger effect = lower value
Procedure, shortened: as §1

ABHD13 = conditions: stronger effect = lower value
Procedure, shortened: as §1

ABHD6 = conditions: stronger effect = lower value
Procedure, shortened: as §1

ACOT1 = conditions: stronger effect = lower value
Procedure, shortened: as §1

ACOT2 = conditions: stronger effect = lower value
Procedure, shortened: as §1

ACOT7 = conditions: stronger effect = lower value
Procedure, shortened: as §1

APEH = conditions: stronger effect = lower value
Procedure, shortened: as §1

BAT5 = conditions: stronger effect = lower value
Procedure, shortened: as §1

CTSA = conditions: stronger effect = lower value
Procedure, shortened: as §1

DDHD1 = conditions: stronger effect = lower value
Procedure, shortened: as §1

DPP4 = conditions: stronger effect = lower value
Procedure, shortened: as §1

DPP7 = conditions: stronger effect = lower value
Procedure, shortened: as §1

DPP8 = conditions: stronger effect = lower value
Procedure, shortened: as §1

DPP9 = conditions: stronger effect = lower value
Procedure, shortened: as §1

ESD = conditions: stronger effect = lower value
Procedure, shortened: as §1

FAAH = conditions: stronger effect = lower value
Procedure, shortened: as §1

FAM108A = conditions: stronger effect = lower value
Procedure, shortened: as §1

FAM108B1 = conditions: stronger effect = lower value
Procedure, shortened: as §1

FAM108C = conditions: stronger effect = lower value
Procedure, shortened: as §1

FASN = conditions: stronger effect = lower value
Procedure, shortened: as §1

IAH1 = conditions: stronger effect = lower value
Procedure, shortened: as §1

LACTB = conditions: stronger effect = lower value
Procedure, shortened: as §1

LIPA = conditions: stronger effect = lower value
Procedure, shortened: as §1

LYPLA1 = conditions: stronger effect = lower value
Procedure, shortened: as §1

LYPLA2 = conditions: stronger effect = lower value
Procedure, shortened: as §1

LYPLA3 = conditions: stronger effect = lower value
Procedure, shortened: as §1

PAFAH1B2 = conditions: stronger effect = lower value
Procedure, shortened: as §1

PAFAH1B3 = conditions: stronger effect = lower value
Procedure, shortened: as §1

PARL = conditions: stronger effect = lower value
Procedure, shortened: as §1

PLA2G6 = conditions: stronger effect = lower value
Procedure, shortened: as §1

PNPLA6 = conditions: stronger effect = lower value
Procedure, shortened: as §1

PNPLA7 = conditions: stronger effect = lower value
Procedure, shortened: as §1

PPME1 = conditions: stronger effect = lower value
Procedure, shortened: as §1

PRCP = conditions: stronger effect = lower value
Procedure, shortened: as §1

PREPL = conditions: stronger effect = lower value
Procedure, shortened: as §1

[1] = biological target: Platelet-activating factor acetylhydrolase 2, cytoplasmic (Mus musculus) (UniProt Q8VDG7); conditions: PAFAH2, stronger effect = lower value
Sequence of Platelet-activating factor acetylhydrolase 2, cytoplasmic (Mus musculus) (Q8VDG7 whole entry, looked up): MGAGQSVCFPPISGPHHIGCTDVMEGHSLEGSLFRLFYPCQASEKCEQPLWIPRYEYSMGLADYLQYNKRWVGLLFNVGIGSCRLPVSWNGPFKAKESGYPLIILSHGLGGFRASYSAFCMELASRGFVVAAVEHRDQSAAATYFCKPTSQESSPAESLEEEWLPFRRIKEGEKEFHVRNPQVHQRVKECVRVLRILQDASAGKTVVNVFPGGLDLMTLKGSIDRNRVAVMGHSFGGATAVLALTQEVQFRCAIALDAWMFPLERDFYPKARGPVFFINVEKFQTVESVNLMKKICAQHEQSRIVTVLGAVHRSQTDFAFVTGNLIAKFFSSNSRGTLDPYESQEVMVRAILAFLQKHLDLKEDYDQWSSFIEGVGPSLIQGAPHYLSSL
Procedure, shortened: as §1

[2] = biological target: Prolyl endopeptidase (Mus musculus) (UniProt Q9QUR6); conditions: PREP, stronger effect = lower value
Sequence of Prolyl endopeptidase (Mus musculus) (Q9QUR6 whole entry, looked up): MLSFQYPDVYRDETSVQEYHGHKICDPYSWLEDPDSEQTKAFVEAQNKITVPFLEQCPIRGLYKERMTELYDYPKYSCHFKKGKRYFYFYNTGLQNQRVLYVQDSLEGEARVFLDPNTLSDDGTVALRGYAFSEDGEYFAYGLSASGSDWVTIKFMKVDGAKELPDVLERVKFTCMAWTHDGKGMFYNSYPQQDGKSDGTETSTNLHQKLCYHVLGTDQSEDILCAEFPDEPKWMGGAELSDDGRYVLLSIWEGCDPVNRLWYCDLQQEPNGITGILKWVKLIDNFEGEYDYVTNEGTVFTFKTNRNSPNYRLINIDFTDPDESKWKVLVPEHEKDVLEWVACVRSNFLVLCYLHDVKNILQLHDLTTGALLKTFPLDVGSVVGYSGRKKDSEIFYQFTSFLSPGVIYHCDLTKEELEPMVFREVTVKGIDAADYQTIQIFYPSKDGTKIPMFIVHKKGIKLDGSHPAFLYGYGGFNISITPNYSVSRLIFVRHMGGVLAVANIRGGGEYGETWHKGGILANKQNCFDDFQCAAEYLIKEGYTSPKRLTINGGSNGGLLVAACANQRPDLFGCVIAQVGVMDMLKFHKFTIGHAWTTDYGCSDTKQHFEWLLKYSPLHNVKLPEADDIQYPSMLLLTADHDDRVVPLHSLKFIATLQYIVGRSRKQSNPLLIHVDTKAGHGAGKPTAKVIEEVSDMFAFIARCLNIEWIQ
Procedure, shortened: as §1

SERHL = conditions: stronger effect = lower value
Procedure, shortened: as §1

SIAE = conditions: stronger effect = lower value
Procedure, shortened: as §1

SILAC ratio inhibitor/DMSO (AADACL1): 1.3 (inactive)
SILAC ratio inhibitor/DMSO (ABHD10): 1.4 (inactive)
SILAC ratio inhibitor/DMSO (ABHD11): 1.4 (inactive)
SILAC ratio inhibitor/DMSO (ABHD12): 1.3 (inactive)
SILAC ratio inhibitor/DMSO (ABHD13): 1.2 (inactive)
SILAC ratio inhibitor/DMSO (ABHD6): 0.59 (inactive)
SILAC ratio inhibitor/DMSO (ACOT1): 1.2 (inactive)
SILAC ratio inhibitor/DMSO (ACOT2): 1.2 (inactive)
SILAC ratio inhibitor/DMSO (ACOT7): 1.2 (inactive)
SILAC ratio inhibitor/DMSO (APEH): 1 (inactive)
SILAC ratio inhibitor/DMSO (BAT5): 1.3 (inactive)
SILAC ratio inhibitor/DMSO (CTSA): 1.1 (inactive)
SILAC ratio inhibitor/DMSO (DDHD1): 1.4 (inactive)
SILAC ratio inhibitor/DMSO (DPP4): 1.2 (inactive)
SILAC ratio inhibitor/DMSO (DPP7): 1.2 (inactive)
SILAC ratio inhibitor/DMSO (DPP8): 1.3 (inactive)
SILAC ratio inhibitor/DMSO (DPP9): 1.3 (inactive)
SILAC ratio inhibitor/DMSO (ESD): 1 (inactive)
SILAC ratio inhibitor/DMSO (FAAH): 1.3 (inactive)
SILAC ratio inhibitor/DMSO (FAM108A): 1.1 (inactive)
SILAC ratio inhibitor/DMSO (FAM108B1): 1.2 (inactive)
SILAC ratio inhibitor/DMSO (FAM108C): 1.3 (inactive)
SILAC ratio inhibitor/DMSO (FASN): 1.3 (inactive)
SILAC ratio inhibitor/DMSO (IAH1): 1.2 (inactive)
SILAC ratio inhibitor/DMSO (LACTB): 1.3 (inactive)
SILAC ratio inhibitor/DMSO (LIPA): 1.6 (inactive)
SILAC ratio inhibitor/DMSO (LYPLA1): 1.3 (inactive)
SILAC ratio inhibitor/DMSO (LYPLA2): 1.4 (inactive)
SILAC ratio inhibitor/DMSO (LYPLA3): 1.3 (inactive)
SILAC ratio inhibitor/DMSO (PAFAH1B2): 1.2 (inactive)
SILAC ratio inhibitor/DMSO (PAFAH1B3): 1.3 (inactive)
SILAC ratio inhibitor/DMSO (PARL): 1.2 (inactive)
SILAC ratio inhibitor/DMSO (PLA2G6): 0.91 (inactive)
SILAC ratio inhibitor/DMSO (PNPLA6): 1.6 (inactive)
SILAC ratio inhibitor/DMSO (PNPLA7): 1.6 (inactive)
SILAC ratio inhibitor/DMSO (PPME1): 1.2 (inactive)
SILAC ratio inhibitor/DMSO (PRCP): 1.4 (inactive)
SILAC ratio inhibitor/DMSO (PREPL): 1.3 (inactive)
SILAC ratio inhibitor/DMSO [1]: 0
SILAC ratio inhibitor/DMSO [2]: 1.3 (inactive)
SILAC ratio inhibitor/DMSO (SERHL): 1.1 (inactive)
SILAC ratio inhibitor/DMSO (SIAE): 1.3 (inactive)
SMILES: O=C(N1CCCC1)n1ncc(-c2ccc(-c3ccccc3)cc2)n1
